Results on nine molecules are retold here after ChEMBL document CHEMBL1123696, “1H NMR study of degradation mechanisms of oxacephem derivatives with various 3'-substituents in alkaline solution” (J Med Chem, 1987).

Common to all, as to format: ADME
Data set [1] in a line: Pseudo first order rate constant of the beta-lactam ring cleavage determined from UV spectra (pH 10, 35 degree C). The method in brief: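 Oxacephem at about 7.5×10^-5 M initial in 0.008 M carbonate buffer, μ = 0.1, 35.0 ± 0.2 °C. Loss of UV absorbance near 260 nm recorded continuously over time. Pseudo-first-order constant for β-lactam cleavage obtained by the Guggenheim method.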

The nature of data set [2]: Pseudo first order rate constant of the beta-lactam ring cleavage determined from 1H NMR spectra. The method in brief:
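Oxacephem (about 1×10^-2 M initial) in 0.2 M deuteriated carbonate buffer, pD 10.4, μ = 0.5, held at 35 ± 0.5 °C. β-Lactam loss followed by 1H NMR with 64 acquisitions per spectrum. Pseudo-first-order constant from regression of residual oxacephem fraction against time in hours.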

Data set [3] is described as follows: Pseudo first order rate constant of the beta-lactam ring cleavage determined from 1H NMR spectra; value is corrected for parallel correction. A digest of the protocol:
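Degradation in 0.2 M deuteriated carbonate buffer, pD 10.4, μ = 0.5, 35 °C, oxacephem about 1×10^-2 M. Time courses of parent and products were recorded by 1H NMR. Rate constants came from kinetic analysis of a parallel-reaction scheme fitted to the experimental curves, which separates the OH− contribution to β-lactam cleavage.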

In the case of `CO[C@@]1(NC(=O)Cc2ccccc2)C(=O)N2C(C(=O)[O-])=C(C)CO[C@@H]21.[Na+]`, the results for the k obs in data set [1] and in data set [2] were 0.0346 h⁻¹ and 0.0484 h⁻¹, respectively.
Turning to `CO[C@@]1(NC(=O)Cc2ccccc2)C(=O)N2C(C(=O)[O-])=C(COC(C)=O)CO[C@@H]21.[Na+]`, the k obs in data set [1] stood at 0.285 h⁻¹; in data set [3], 0.308 h⁻¹; in data set [2], 0.255 h⁻¹.
In the case of `CO[C@@]1(NC(=O)Cc2ccccc2)C(=O)N2C(C(=O)[O-])=C(CC#N)CO[C@@H]21.[Na+]`, the k obs was 0.234 h⁻¹ in data set [1] and 0.289 h⁻¹ in data set [2].
The corresponding values for `COCC1=C(C(=O)[O-])N2C(=O)[C@](NC(=O)Cc3ccccc3)(OC)[C@H]2OC1.[Na+]` are 0.144 h⁻¹ and 0.204 h⁻¹.
The corresponding values for `CO[C@@]1(NC(=O)Cc2ccccc2)C(=O)N2C(C(=O)[O-])=C(CO)CO[C@@H]21.[Na+]` are 0.139 h⁻¹ and 0.164 h⁻¹.
The like results for `CO[C@@]1(NC(=O)Cc2ccccc2)C(=O)N2C(C(=O)[O-])=C(CSC)CO[C@@H]21.[Na+]` were, in that order, 0.101 h⁻¹ and 0.11 h⁻¹.
Take `CO[C@@]1([N-]C(=O)Cc2ccccc2)C(=O)N2C(C(=O)[O-])=C(C[n+]3ccccc3)CO[C@@H]21.[Na+]`: the k obs in data set [1] is 1.26 h⁻¹; in data set [2] it was 1.39 h⁻¹.
Take `CO[C@@]1(NC(=O)Cc2ccccc2)C(=O)N2C(C(=O)[O-])=C(COC(N)=O)COC21.[Na+]` (some centres undefined): the k obs was determined as 0.23 h⁻¹ in data set [1] and 0.45 h⁻¹ in data set [2].
Consider `CO[C@@]1(NC(=O)Cc2ccccc2)C(=O)N2C(C(=O)[O-])=C(CSc3nnnn3C)CO[C@@H]21.[Na+]`, for which the k obs is 0.204 h⁻¹ in data set [1] and 0.192 h⁻¹ in data set [2].
